These results are taken from ChEMBL document CHEMBL2417369, “Synthesis and evaluation of heteroaryl substituted diazaspirocycles as scaffolds to probe the ATP-binding site of protein kinases” (Bioorg Med Chem, 2013).

Structures are written as SMILES.

For test [1], the target named is Proto-oncogene tyrosine-protein kinase Src (Homo sapiens, UniProt P12931). As to the kind of experiment: Inhibition of SRC (unknown origin) at 30 uM by microfluidic mobility shift assay relative to control. A digest of the protocol:
(§1)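 Single-point screen in a 24-enzyme kinase panel using a microfluidic assay. Each compound was tested at […] with ATP at roughly the Km for each enzyme. The pan-AGC inhibitor H-89 served as an internal control on every plate.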

Test [2] concerns the target Tyrosine-protein kinase Lck (Homo sapiens, UniProt P06239). The experiment in a line: Inhibition of LCK (unknown origin) at 30 uM by microfluidic mobility shift assay relative to control. A digest of the protocol: as §1
The next test is filed under the species Homo sapiens. As to the kind of experiment: Inhibition of PKA (unknown origin) at 30 uM by microfluidic mobility shift assay relative to control. A digest of the protocol: as §1
Test [3] has as its target Tyrosine-protein kinase Lyn (Homo sapiens, UniProt P07948). As to the kind of experiment: Inhibition of LYN (unknown origin) at 30 uM by microfluidic mobility shift assay relative to control. A digest of the protocol:
as §1

The target in test [4] is Tyrosine-protein kinase Fyn (Homo sapiens, UniProt P06241). As to the kind of experiment: Inhibition of FYN (unknown origin) at 30 uM by microfluidic mobility shift assay relative to control. A digest of the protocol: as §1
Chain of Tyrosine-protein kinase Fyn (P06241 2-537 limits assumed): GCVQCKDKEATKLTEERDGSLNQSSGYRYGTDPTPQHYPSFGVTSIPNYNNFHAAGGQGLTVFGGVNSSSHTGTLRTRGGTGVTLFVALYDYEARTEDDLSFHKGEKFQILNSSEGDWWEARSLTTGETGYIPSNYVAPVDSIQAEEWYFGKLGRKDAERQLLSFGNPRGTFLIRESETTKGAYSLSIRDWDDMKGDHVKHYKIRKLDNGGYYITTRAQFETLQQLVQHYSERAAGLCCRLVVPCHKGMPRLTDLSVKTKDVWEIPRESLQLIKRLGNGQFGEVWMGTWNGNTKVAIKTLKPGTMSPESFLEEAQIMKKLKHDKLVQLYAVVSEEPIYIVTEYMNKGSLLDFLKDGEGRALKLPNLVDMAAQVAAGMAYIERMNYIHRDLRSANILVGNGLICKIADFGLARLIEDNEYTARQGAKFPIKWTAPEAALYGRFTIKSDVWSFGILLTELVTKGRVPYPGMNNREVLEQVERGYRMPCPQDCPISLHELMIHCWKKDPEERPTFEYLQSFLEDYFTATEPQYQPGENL
The target in test [5] is Insulin receptor (Homo sapiens) (UniProt P06213). The experiment in a line: Inhibition of INSR (unknown origin) at 30 uM by microfluidic mobility shift assay relative to control. A digest of the protocol:
as §1

In test [6] the target is Protein kinase C (PKC) (Homo sapiens) (UniProt O94806+P41743+P17252+P05129+Q05655+P05771+Q05513+Q02156+P24723+Q15139+Q04759). The experiment in a line: Inhibition of PKC (unknown origin) at 30 uM by microfluidic mobility shift assay relative to control. A digest of the protocol: as §1

Chain of Proto-oncogene tyrosine-protein kinase Src (P12931 2-536 limits assumed): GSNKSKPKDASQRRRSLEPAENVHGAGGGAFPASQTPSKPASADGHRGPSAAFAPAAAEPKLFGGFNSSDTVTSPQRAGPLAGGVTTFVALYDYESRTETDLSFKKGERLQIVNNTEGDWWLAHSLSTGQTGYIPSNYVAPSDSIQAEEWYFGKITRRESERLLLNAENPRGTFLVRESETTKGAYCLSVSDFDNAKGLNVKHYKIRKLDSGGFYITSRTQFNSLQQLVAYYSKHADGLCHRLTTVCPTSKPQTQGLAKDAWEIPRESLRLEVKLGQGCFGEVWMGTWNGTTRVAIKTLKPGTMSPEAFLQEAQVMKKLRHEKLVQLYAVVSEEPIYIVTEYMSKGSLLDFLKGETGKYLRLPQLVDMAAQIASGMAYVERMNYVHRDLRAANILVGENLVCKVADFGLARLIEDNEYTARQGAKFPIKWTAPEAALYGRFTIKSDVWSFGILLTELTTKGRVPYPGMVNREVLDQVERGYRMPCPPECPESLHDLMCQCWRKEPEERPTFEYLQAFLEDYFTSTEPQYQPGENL
Chain of Tyrosine-protein kinase Lck (P06239 2-509 limits assumed): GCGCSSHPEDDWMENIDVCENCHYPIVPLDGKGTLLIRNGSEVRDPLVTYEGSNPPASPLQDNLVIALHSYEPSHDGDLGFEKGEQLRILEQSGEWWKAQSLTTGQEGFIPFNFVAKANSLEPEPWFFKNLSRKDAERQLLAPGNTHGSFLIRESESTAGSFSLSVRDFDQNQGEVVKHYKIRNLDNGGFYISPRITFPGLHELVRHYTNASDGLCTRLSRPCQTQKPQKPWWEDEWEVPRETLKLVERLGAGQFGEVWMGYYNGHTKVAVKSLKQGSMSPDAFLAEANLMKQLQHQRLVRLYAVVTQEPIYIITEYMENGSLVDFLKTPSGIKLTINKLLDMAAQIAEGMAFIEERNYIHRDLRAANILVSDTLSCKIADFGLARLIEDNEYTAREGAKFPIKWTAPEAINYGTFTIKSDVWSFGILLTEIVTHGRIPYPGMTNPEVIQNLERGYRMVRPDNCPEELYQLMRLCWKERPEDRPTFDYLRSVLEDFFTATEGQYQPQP
Chain of Insulin receptor (Homo sapiens) (P06213 28-758 limits assumed): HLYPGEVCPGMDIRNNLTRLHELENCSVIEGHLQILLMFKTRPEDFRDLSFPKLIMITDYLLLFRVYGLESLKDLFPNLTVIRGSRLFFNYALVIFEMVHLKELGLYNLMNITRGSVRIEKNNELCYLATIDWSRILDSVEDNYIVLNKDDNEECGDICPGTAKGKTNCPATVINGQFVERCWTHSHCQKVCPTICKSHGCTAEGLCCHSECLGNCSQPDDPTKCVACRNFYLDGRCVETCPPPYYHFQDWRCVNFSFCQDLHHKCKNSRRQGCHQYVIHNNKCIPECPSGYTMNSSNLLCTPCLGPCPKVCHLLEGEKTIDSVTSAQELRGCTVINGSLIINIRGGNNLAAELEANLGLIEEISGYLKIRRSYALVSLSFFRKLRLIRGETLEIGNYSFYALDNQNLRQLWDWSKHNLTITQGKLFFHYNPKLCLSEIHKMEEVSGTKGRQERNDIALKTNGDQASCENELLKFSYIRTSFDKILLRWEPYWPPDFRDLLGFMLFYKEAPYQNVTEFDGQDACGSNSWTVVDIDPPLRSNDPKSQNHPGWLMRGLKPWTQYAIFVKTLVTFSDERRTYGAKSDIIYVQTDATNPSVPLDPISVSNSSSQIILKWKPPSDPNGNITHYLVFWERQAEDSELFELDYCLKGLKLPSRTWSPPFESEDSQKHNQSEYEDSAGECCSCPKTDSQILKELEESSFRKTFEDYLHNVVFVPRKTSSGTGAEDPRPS
Chain of Insulin receptor (Homo sapiens) (P06213 763-1382 limits assumed): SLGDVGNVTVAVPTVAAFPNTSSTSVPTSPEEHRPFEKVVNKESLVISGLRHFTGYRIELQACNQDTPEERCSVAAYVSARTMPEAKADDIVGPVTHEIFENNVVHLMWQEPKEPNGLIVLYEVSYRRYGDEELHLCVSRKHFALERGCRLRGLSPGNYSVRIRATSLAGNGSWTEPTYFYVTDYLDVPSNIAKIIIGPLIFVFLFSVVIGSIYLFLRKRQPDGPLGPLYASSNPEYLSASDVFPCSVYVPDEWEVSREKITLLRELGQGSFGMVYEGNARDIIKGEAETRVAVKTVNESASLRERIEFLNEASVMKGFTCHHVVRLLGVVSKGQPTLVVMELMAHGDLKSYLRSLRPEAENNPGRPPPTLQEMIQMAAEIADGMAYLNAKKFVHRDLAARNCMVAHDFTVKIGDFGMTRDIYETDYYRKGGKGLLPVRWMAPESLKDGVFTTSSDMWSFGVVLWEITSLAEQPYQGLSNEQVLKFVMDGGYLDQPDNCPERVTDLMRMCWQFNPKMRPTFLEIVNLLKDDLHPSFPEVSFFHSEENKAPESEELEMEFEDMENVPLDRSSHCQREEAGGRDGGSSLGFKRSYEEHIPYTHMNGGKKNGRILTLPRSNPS
Chain of Tyrosine-protein kinase Lyn (P07948 2-512 limits assumed): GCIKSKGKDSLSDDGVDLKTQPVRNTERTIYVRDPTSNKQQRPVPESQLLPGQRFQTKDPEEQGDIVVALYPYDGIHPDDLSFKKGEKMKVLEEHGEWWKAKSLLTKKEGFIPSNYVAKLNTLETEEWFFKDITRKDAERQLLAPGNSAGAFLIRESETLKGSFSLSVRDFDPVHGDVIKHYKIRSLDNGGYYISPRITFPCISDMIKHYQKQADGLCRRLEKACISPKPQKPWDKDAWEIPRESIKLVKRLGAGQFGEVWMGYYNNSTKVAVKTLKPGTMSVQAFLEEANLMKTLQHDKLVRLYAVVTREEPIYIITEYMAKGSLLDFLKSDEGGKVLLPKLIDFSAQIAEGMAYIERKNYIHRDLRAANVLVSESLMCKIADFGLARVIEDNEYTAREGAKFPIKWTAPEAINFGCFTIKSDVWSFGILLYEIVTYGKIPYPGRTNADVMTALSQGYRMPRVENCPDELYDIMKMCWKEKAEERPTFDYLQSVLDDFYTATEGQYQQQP

One may read the inhibition as the percentage by which the read-out fell short of the control. With `O=S(=O)(NCCNC/C=C/c1ccc(Br)cc1)c1cccc2cnccc12`, the inhibition in test [1] is 4%; in test [2], 22%; in the test filed under Homo sapiens, 100%; in test [3] it was 50%; in test [4] it was 14%; in test [5] it was 29%. Further, the inhibition in test [6] is 64%.
